Bioassay records: PubChem BioAssay, several laboratories
thrombin 1536 = inhibitors of human thrombin | P00734 | 220,000 compounds, 0.26% hits | inhibition, % at 5 µM | AID 1046 | alpha-thrombin, Boc-VPR-AMC fluorogenic substrate cleavage;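 active means inhibition at or above 40%; inactive means inhibition below 40%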;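 further: 0% = enzyme with no compound and 100% = wells without enzyme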
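Test system: human alpha-thrombin protein / Dosing: one concentration per compound, 5 µM, with 0.2% DMSO / Medium: pH 7.5 Tris-saline with Tween 20 / Benchmarks: no-compound enzyme wells and no-enzyme blanks / Read-out basis: percent inhibition of thrombin substrate cleavage / Timing: reaction at room temperature / Measured by: fluorescence, ex 355 nm, em 460 nm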
AHR act = activators of human aryl hydrocarbon receptor | P35869 | AHR-responsive luciferase reporter cells, luminescence | activation, % at 5 µM | 320,000 compounds, 2.5% hits; in the data active means activation above about 47%;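 further: 0% = vehicle wells and 100% = reference agonist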
STAT3 act = activators of IL-6 induced STAT3 signaling | activation (% of control), % at 5.6 µM | U3A cells, IL-6 STAT3-luciferase reporter, luminescence; 100% = signal with IL-6 EC80 alone | 190,000 compounds, 0.91% hits;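 active means activation above the screen-wide mean of compound activation plus 3 SD, cut at about 130% in these data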;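 further: 0% = background luminescence of wells with medium and substrate only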
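Material: STAT1-lacking human U3A cells, STAT3 luciferase reporter | Benchmarks: IL-6-only wells as 100% reference | Probe or stimulus: IL-6 (33 ng/mL) | Timing: Compound 1 h, then IL-6 6 h at 37 °C | Detection: Luminescence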
FXIIa inh = inhibitors of human coagulation factor XIIa; inhibition, % at 5 µM; 220,000 compounds, 0.3% hits; P00748; purified FXIIa, Boc-QGR-AMC fluorogenic substrate, 2 h; in the data active means inhibition above about 40%;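 further: 0% = enzyme with no compound and 100% = blank without enzyme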
KLK5 inh = kallikrein 5 (human) inhibition. inhibition, % at 5 µM. Q9Y337. recombinant hK5, fluorogenic AMC substrate cleavage. 210,000 compounds, 0.59% hits. AID 873;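 active means inhibition of 40% or more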;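 further: 0% = enzyme controls without compound and 100% = no-enzyme blanks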
Target sequence (Q9Y337 67-293 limits assumed): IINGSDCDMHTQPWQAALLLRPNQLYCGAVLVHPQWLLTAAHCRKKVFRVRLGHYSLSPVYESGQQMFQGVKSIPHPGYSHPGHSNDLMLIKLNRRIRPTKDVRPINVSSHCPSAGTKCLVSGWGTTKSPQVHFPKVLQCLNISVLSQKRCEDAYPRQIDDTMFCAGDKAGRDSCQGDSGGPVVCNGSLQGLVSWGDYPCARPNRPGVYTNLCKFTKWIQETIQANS
FXIa inh = blocks human coagulation factor XIa protease activity; P03951; inhibition, % at 5 µM; 220,000 compounds, 0.14% hits; purified FXIa, Boc-Glu-Ala-Arg-AMC fluorogenic substrate;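 active means inhibition of at least 40%; inactive means inhibition below 40%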;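 further: fluorescence of freed AMC excited at 355 nm; 0% = enzyme without compound and 100% = no enzyme blank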
AHR act cf = human AHR activation, confirmation | shares compounds with AHR act | human cells, AHR-responsive luciferase reporter, luminescence | activation, % at 9 µM | 2,300 compounds, 87% hits; in the data active means activation above about 49%;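 further: HepG2 hepatoma cells carrying a DRE-driven firefly luciferase reporter; 0% = vehicle wells and 100% = reference agonist wells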
PXR act counter = PXR activation, counter-screen for AHR activators; shares compounds with AHR act; cell-based PXR reporter, luciferase luminescence; activation, % at 11.6 µM; 2,300 compounds, 88% hits; AID 434939; in the data active means activation above about 11%;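 further: human hepatoma DPX-2 cells expressing full-length human PXR; 0% = DMSO and 100% = reference agonist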
Target sequence (O75469 whole entry, looked up): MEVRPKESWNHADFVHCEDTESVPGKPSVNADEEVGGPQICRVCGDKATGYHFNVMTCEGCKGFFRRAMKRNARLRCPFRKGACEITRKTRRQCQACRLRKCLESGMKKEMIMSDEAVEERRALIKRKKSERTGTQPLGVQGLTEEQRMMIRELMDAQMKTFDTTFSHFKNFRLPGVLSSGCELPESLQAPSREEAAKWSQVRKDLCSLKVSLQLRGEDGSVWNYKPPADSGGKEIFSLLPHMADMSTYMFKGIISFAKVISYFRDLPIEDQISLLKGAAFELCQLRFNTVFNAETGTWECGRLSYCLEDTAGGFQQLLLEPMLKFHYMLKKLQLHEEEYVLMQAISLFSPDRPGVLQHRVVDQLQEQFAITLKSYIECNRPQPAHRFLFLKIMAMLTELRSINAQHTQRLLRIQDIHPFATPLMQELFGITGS
The depositor's hits bear a star; x = no result shown. Rows were chosen to be rich in hits. Some 3.5% of all compounds tested hit in one or more screens of this group.

SMILES	thrombin 1536	AHR act	STAT3 act	FXIIa inh	KLK5 inh	FXIa inh	AHR act cf	PXR act counter
CCN1CCN(C(=O)c2ccc(COc3cccc(Cl)c3)o2)CC1	x	12	x	x	x	x	x	x
S=c1[nH]nc(-c2cc(-c3ccco3)[nH]n2)n1-c1ccccc1	-2	88*	96	6	-17	-6	96*	18*
COCC(=O)Nc1c(C(=O)Nc2ccc3c(c2)OCO3)oc2ccccc12	x	134*	x	x	x	x	100*	48*
CCCc1c(C(=O)Nc2ccc(F)cc2F)cnn1-c1ccccc1	-3	83*	x	7	-4	-2	91*	71*
Cc1cccc2cc(C#N)c(NCc3ccccc3)nc12	-15	18	105	0	-6	0	x	x
Fc1ccc(-c2csc(NC(=S)Nc3ccccc3)n2)cc1	x	84*	x	x	x	x	79*	32*
CSc1ncccc1C(=O)NCCc1ccc(S(N)(=O)=O)cc1	x	-3	x	x	x	x	x	x
Cc1nn(Cc2ccccc2Cl)c2sc(C(=O)Nc3nccs3)cc12	-4	102*	100	-2	-12	-2	119*	99*
Cc1ccc(C(=O)N=c2sccn2C)cc1C	x	194*	x	x	x	x	136*	41*
CC(C(=O)NCc1ccccc1Cl)N1C(=O)c2ccccc2C1=O (stereo unspecified)	x	-2	x	x	x	x	x	x
COc1ccc2noc3c2c1C(=O)c1ccccc1-3	x	18	x	x	x	x	x	x
CN(C)c1ccc([C@@H]2[C@@H]([N+](=O)[O-])[C@H]3C=Cc4ccccc4N3[C@H]2C(=O)c2ccc(Cl)cc2)cc1	-5	107*	145*	8	-1	5	98*	72*
Cc1cc(C)n2nc(-c3ccc(Br)cc3)cc2n1	x	134*	x	x	x	x	96*	30*
Fc1ccc(-c2csc(Nc3ccccn3)n2)cc1	x	83*	x	x	x	x	107*	18*
Clc1ccccc1Nc1nc(-c2cccnc2)cs1	-1	114*	102	16	4	0	129*	16*
O=C1C=C(Nc2ccc(F)cc2)c2ccccc2C1=O	x	27	x	x	x	x	x	x
C/C(=N\NC(=O)CNc1cccc(C(F)(F)F)c1)c1ccc(Br)cc1	-10	46	106	9	-5	1	x	x
O=C1NC(=Nc2ccccc2)S/C1=C/c1cccs1	6	116*	104	45*	26	33	120*	32*
O=C(Nc1cc(-c2nc3ncccc3o2)ccc1Cl)c1cccs1	x	134*	x	x	x	x	98*	47*
Oc1ccc(Br)cc1-c1ccn[nH]1	-4	11	109	0	-11	-10	x	x
CSc1nc2nc3c(cn2n1)C(=O)CC(c1ccccc1)C3 (stereo unspecified)	4	1	97	8	-2	0	x	x
O=C(NCCC1CCCCN1S(=O)(=O)c1ccc(F)cc1)C(=O)Nc1ccccc1 (stereo unspecified)	x	4	x	x	x	x	x	x
CN1C(=O)/C(=C/c2ccccc2OCc2cccc(F)c2)NC1=S	2	97*	94	4	-16	-10	74*	35*
Cc1ccc2c(c1)N=C(c1ccc(Cl)cc1)CO2	2	135*	107	12	9	6	108*	31*
COc1ccc(C2/C=C\CN(C(=O)c3ccc(C)cc3)[C@H](Cc3ccccc3)C(=O)N2Cc2ccc(F)cc2)cc1 (stereo partly specified)	-4	2	x	5	1	1	x	x
SMILES	thrombin 1536	AHR act	STAT3 act	FXIIa inh	KLK5 inh	FXIa inh	AHR act cf	PXR act counter
Cc1cc2c([nH]c3ccccc32)c2c1OC(C)(C)C=C2	3	102*	x	8	2	2	119*	72*
COc1ccc(S(=O)(=O)N2CCCCC2)cc1NC(=O)c1cncc(Br)c1	x	0	x	x	x	x	x	x
COc1ccc(OC)c2c1C(=O)C(Cl)=C(Cl)C2=O	-6	137*	x	1	-2	-2	-4	-7
O=C(NNC(=O)c1ccccc1-n1cccc1)c1ccccc1	1	81*	99	6	-8	4	93*	12*
O=C(Cn1nc(CNc2ccc(Cl)cc2)[n+]2c1CCCCC2)c1ccc(Br)cc1	-4	100*	106	8	-10	8	8	24*
Cc1cc(F)ccc1N1CCC(N2CCN(C(C)C)C(CCO)C2)CC1 (stereo unspecified)	-4	1	109	3	12	0	x	x
Cc1cc(C)n2nc(-c3ccc(Cl)cc3)cc2n1	x	98*	x	x	x	x	120*	27*
CCC(=O)Nc1nc(-c2ccccc2)ns1	3	102*	108	15	-6	9	84*	32*
Cn1c(=O)c([N+](=O)[O-])c(NCc2ccc3c(c2)OCO3)c2ccccc21	1	89*	x	1	-4	-2	99*	86*
Cc1ccc(C(=O)O)cc1NC(=S)NCCc1ccccc1	x	-1	x	x	x	x	x	x
CN1CCN(S(=O)(=O)c2ccc(NC(=O)COc3ccccc3Cl)cc2)CC1	-13	0	90	7	-1	-5	x	x
Nc1c(Cl)c(Cl)nc(C(=O)N/N=C/c2cccnc2)c1Cl	0	86*	x	12	4	7	78*	40*
Cc1ccc(C(=O)Nn2cnnc2)cc1Cl	x	1	x	x	x	x	x	x
c1ccc(-c2csc3nnc(SCc4ccc5c(c4)OCO5)n23)cc1	-4	84*	107	8	0	0	48*	130*
CC(=O)Nc1ccc(NC(=O)c2ccc([N+](=O)[O-])cc2Cl)cc1	-12	-6	98	9	12	2	x	x
COCCCNC(=O)Cc1coc2ccc3ccccc3c12	1	4	87	8	-9	3	x	x
Cc1ccc(C(=O)C(C)OC(=O)CNS(=O)(=O)c2ccc(C)cc2)cc1 (stereo unspecified)	x	3	x	x	x	x	x	x
Cc1ccc(N2CC(C(=O)Nc3ccc(C)c(S(=O)(=O)N(C)C)c3)CC2=O)cc1 (stereo unspecified)	-6	-1	87	15	32	9	x	x
CC1Cc2ccccc2N1C(=O)COc1ccc2c(c1)OCO2 (stereo unspecified)	-5	84*	109	10	9	2	95*	66*
O=C(Cc1ccc(Cl)cc1)NNC(=O)C1CC=CCC1C(=O)O (stereo unspecified)	x	-2	x	x	x	x	x	x
